Screening results as filed in PubChem.
PAFAH1B2 FP inh: inhibitors of human PAFAH1B2; inhibition, % at 3.39 µM; recombinant PAFAH1B2, FP-rhodamine activity probe, fluorescence polarization; hit rate 1.2% among 340,000; P68402;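 active = inhibition above the mean of all tested compounds plus 3 SD, cut at about 24% in these data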;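 also: 0% = enzyme with DMSO and 100% = wells lacking PAFAH1B2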
Target sequence (P68402 whole entry, looked up): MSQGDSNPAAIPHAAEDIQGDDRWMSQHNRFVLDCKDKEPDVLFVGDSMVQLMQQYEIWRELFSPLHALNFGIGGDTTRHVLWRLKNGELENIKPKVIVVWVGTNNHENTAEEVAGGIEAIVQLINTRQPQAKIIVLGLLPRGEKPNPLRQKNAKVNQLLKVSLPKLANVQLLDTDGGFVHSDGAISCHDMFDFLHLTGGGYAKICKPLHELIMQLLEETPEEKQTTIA
pPAFAH inh: pPAFAH (human) enzyme inhibition; Q13093; recombinant pPAFAH, FP-rhodamine probe fluorescence polarization; inhibition, % at 3.39 µM; hit rate 1.5% among 330,000;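 active = inhibition above the mean inhibition across the screen plus 3 SD, cut at about 25% in these data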;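 also: inhibitors block binding of the rhodamine activity-based probe so polarization drops; 0% = enzyme with DMSO and 100% = wells lacking pPAFAH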
Target sequence (Q13093 whole entry, looked up): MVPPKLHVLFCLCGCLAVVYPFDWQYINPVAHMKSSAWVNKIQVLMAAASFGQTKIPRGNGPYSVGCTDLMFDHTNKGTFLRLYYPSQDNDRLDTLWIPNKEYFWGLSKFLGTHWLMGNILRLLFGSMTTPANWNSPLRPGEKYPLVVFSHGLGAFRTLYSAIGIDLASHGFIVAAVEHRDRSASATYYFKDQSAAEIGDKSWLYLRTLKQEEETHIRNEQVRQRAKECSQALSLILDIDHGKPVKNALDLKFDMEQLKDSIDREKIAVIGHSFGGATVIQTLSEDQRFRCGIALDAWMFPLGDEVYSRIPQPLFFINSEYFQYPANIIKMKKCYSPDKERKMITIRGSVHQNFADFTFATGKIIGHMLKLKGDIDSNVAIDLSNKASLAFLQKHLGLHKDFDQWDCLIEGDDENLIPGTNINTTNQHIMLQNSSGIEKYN
PAFAH1B3 FP inh: inhibitors of human PAFAH1B3; recombinant PAFAH1B3, FP-rhodamine probe, fluorescence polarization; hit rate 0.28% among 340,000; inhibition, % at 3.39 µM; AID 492972;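 active = inhibition above the screen-wide average of all tested compounds plus 3 SD, cut at about 25% in these data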;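 also: 0% = enzyme with DMSO only and 100% = wells lacking PAFAH1B3 protein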
IMP-1 inhibitor: blocks Pseudomonas aeruginosa IMP-1 metallo-beta-lactamase; purified IMP-1, nitrocefin hydrolysis, epi-absorbance fluorescence; inhibition, % at 5.6 µM; hit rate 0.45% among 290,000;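 active = inhibition above the mean plus 3 SD of all compounds in the same screening run, cut at about 4.5% in these data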;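 also: 0% = IMP-1 with DMSO and 100% = DMSO wells lacking enzyme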
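assay system = purified recombinant IMP-1 metallo-beta-lactamase enzyme | schedule = 15 min preincubation plus 25 min reaction at 25 °C | signal = Epi-absorbance fluorescence, 480 nm excitation, 530 nm emission | read-out basis = percent inhibition from optical density relative to buffer-blank wells | controls = IMP-1 with DMSO as 0%, enzyme-free DMSO as 100%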
PAFAH2 FP inh: inhibitors of human PAFAH2; Q99487; recombinant PAFAH2, FP-rhodamine activity probe, fluorescence polarization; inhibition, % at 3.39 µM; hit rate 0.99% among 340,000; AID 492956;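 active = inhibition above the mean over all tested compounds plus 3 SD, cut at about 30% in these data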;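 also: inhibitors block probe labeling of enzyme so polarization drops; 0% = enzyme with DMSO and 100% = wells lacking PAFAH2 protein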
VIM-2 inhibitor: blocks Pseudomonas aeruginosa VIM-2 metallo-beta-lactamase; hit rate 0.89% among 290,000; inhibition, % at 5.6 µM; purified VIM-2, nitrocefin hydrolysis, epi-absorbance fluorescence;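 active = inhibition above the mean of all tested compounds plus 3 SD, cutoff set per screening run, cut at about 7.5% in these data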;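 also: red hydrolysis product quenches plate fluorescence so inhibitors raise well fluorescence; 0% = enzyme with DMSO and 100% = DMSO without enzyme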
PAFAH2 FP conf: PAFAH2 (human) inhibition, confirmed. shares compounds with PAFAH2 FP inh. inhibition, % at 3.39 µM. recombinant PAFAH2, FP-rhodamine activity probe, fluorescence polarization. hit rate 65% among 2,300. AID 493030;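 active = mean inhibition over three repeats above a set limit taken from the earlier primary screen, cut at about 30% in these data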;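 also: inhibitor blocks binding of rhodamine activity probe so polarization falls; 0% = enzyme with DMSO and 100% = wells lacking PAFAH2 protein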
* marks the source's active call; other numbers are inactive results; . = not tested or not shown. In the library only some 3.6% were active in any assay of this set; here they are far more common.

SMILES	PAFAH1B2 FP inh	pPAFAH inh	PAFAH1B3 FP inh	IMP-1 inhibitor	PAFAH2 FP inh	VIM-2 inhibitor	PAFAH2 FP conf
O=C(COC(=O)c1ccccc1C(=O)N1CCN(c2ccccc2)CC1)Nc1ccc(F)cc1	2	5	-1	-1	74*	-5	60*
O=C(COC(=O)CCc1c[nH]c(=O)[nH]1)Nc1cccc(Cl)c1	-3	-3	-9	-2	35*	-1	29
Cc1cc(Nc2ccc(Cl)cc2)n2ncnc2n1	1	.	8	-3	-2	0	.
COc1cccc(NC(=O)COC(=O)c2ccccc2C(=O)N2CCN(c3ccccc3)CC2)c1	2	7	-7	-1	54*	-3	54*
Cc1ccc(C(=O)OCC(=O)NCc2ccc(Cl)cc2Cl)o1	8	4	1	.	56*	.	42*
CCOC(=O)c1ccc(NC(=S)N2CCCC(C)C2)cc1 (configuration not stated)	6	-1	0	-3	-2	0	.
CCOC(=O)C1CCN(S(=O)(=O)c2c[nH]c(=O)[nH]c2=O)CC1	1	1	9	.	1	.	.
CCOc1ccc(NC(=O)COC(=O)c2n[nH]c3ccccc23)cc1	7	-3	13	.	62*	.	37*
COc1cccc(NC(=O)CN(C)C(=O)CSCC(=O)Nc2ccc(C)cc2)c1	-2	-6	0	.	0	.	.
COc1ccccc1C1NC(=O)NC(C)=C1C(=O)OC1CCCCC1 (configuration not stated)	7	-2	0	-2	7	0	.
N#Cc1ccc(NC(=O)COC(=O)c2ccc(F)c(S(=O)(=O)N3CCOCC3)c2)cc1	1	7	10	.	48*	.	39*
Cc1ccc(SCC(=O)NCC(C)C)cc1	15	-3	1	-1	4	-2	.
CCN(c1ccc(NC(=O)COC(=O)c2ccc(C)c(S(=O)(=O)N3CCOCC3)c2)cc1)C(C)C	1	14	-3	-2	39*	-2	23
CC(C)(C)OC(=O)n1cc(C(=O)c2ccccc2O)cn1	0	0	8	1	84*	-1	69*
CCOC(=O)c1c[nH]c2c(Cl)c(Cl)ccc2c1=O	-2	8	11	-3	1	-1	.
CC1CCc2sc(C(=O)OCC(=O)NC(C)C)cc2C1 (configuration not stated)	1	-1	-3	-1	31*	1	29
Cc1ccc(Cl)cc1Nc1nc(-c2sc(NC(=O)c3cccc(Cl)c3)nc2C)cs1	.	6	.	0	.	-6	.
CCNC1=C(Cl)C(=O)c2ccccc2C1=O	4	4	17	-2	-1	-1	.
CC(=O)Oc1ccccc1/C=C/c1nc2ccccc2c(=O)o1	4	2	5	-3	86*	-2	70*
O=C(COC(=O)c1ccco1)Nc1cccc(Br)c1	-3	4	6	0	91*	-1	68*
CC1/C(=N/O)CC(c2ccccc2)NC1c1ccccc1 (configuration not stated)	5	6	-5	-4	3	-5	.
CS(=O)(=O)c1ccc(-c2sc3ccccc3c2C(=O)N2CCN(c3ccc(F)cc3)CC2)cc1	1	3	6	.	-4	.	.
COc1ccccc1/C=C/C(=O)OCC(=O)NCc1ccc2c(c1)OCO2	5	14	6	.	51*	.	33*
O=C(COC(=O)/C=C/c1cccc(F)c1)NC1CC1	0	-1	3	.	34*	.	18
NC(Cc1ccc(Oc2ccc(O)cc2)cc1)C(=O)O (configuration not stated)	.	4	.	-3	.	-1	.
SMILES	PAFAH1B2 FP inh	pPAFAH inh	PAFAH1B3 FP inh	IMP-1 inhibitor	PAFAH2 FP inh	VIM-2 inhibitor	PAFAH2 FP conf
COc1cc(OC)cc(C(=O)NC(C(=O)NNC(=O)CN(C)S(=O)(=O)c2ccc(C)cc2)C(C)C)c1 (configuration not stated)	-1	.	0	.	-3	.	.
CC(C)(C)NC(=O)NC(=O)CN1C(=O)NC(c2ccccc2)(c2ccccc2)C1=O	0	2	-1	-3	-5	-7	.
COCCNC(=O)COC(=O)c1ccc(OCC(=O)Nc2ccccc2OC)c(OC)c1	3	1	12	1	32*	0	19
Cc1ccc(NC(=O)C2CCCN(S(=O)(=O)c3cccc4nonc34)C2)cc1 (configuration not stated)	0	-4	-6	-3	12	-1	.
O=c1oc(-c2ccc(F)cc2)nc2ccsc12	-2	-1	7	-3	48*	-1	34*
Cc1ccc(NC(=O)COC(=O)Cc2cccs2)cc1S(=O)(=O)N1CCOCC1	-3	18	6	-4	4	-4	.
OCCn1ccc(-c2ccccc2OCc2ccc(F)cc2)n1	5	2	7	-3	0	-1	.
C/C=C/C1=CC(=O)C[C@H](c2ccc(Cl)cc2)C1	10	3	13	.	3	.	.
CC(=O)c1ccc(-n2c(CCC(=O)O)ccc2-c2cccs2)cc1	2	6	-4	-2	2	0	.
CC1(C(=O)OCC(=O)Nc2ccccc2)CC1(Cl)Cl (configuration not stated)	1	4	2	-2	56*	1	51*
COc1ccc(/C=C/C(=O)OCC(=O)Nc2ccc3c(c2)OCO3)cc1	2	8	-2	.	70*	.	69*
N/C(CC(=O)Nc1ccc(F)c(Cl)c1)=N\OC(=O)c1cccs1	10	-4	-1	-1	48*	0	36*
O=C1/C(=C/c2ccccn2)SC(=S)N1Nc1ncc(C(F)(F)F)cc1Cl	19	.	11	.	37*	.	18
O=C(COC(=O)/C=C/c1ccc2c(c1)OCO2)NC1CC1	5	5	-5	-5	56*	2	41*
COc1cccc2c1C1COC3C4CC(C(=O)O)C(C(C2)N13)N4C (configuration not stated)	3	.	8	.	4	.	.
O=C(CNS(=O)(=O)c1ccc(Cl)cc1)NNC(=O)c1cccnc1	6	6	4	-4	4	-3	.
COc1ccc(-n2c(C)c3c(OC)cccc(=O)c3c2C)cc1	5	21	3	-1	13	3	.
Cc1ccc(S(=O)(=O)/N=C2/C=C(C3C(=O)CC(C)(C)CC3=O)C(=O)c3ccccc32)cc1	2	8	10	-4	-2	7	.
Cc1ccc(NC(=O)COC(=O)c2ccc(NC(=O)CC#N)cc2)cc1S(=O)(=O)N1CCOCC1	-13	-9	-28	.	57*	.	64*
CC(CCc1ccccc1)NC(=O)COC(=O)c1ccc(NC(N)=O)cc1 (configuration not stated)	6	0	4	-3	67*	-2	64*
O=C1CCN(S(=O)(=O)c2ccccc2)CCN1CCOCc1ccc(C(F)(F)F)cc1	9	17	3	.	1	.	.
COc1ccc2cc(C(=O)NCc3ccccc3)c(=Nc3ccc(C(=O)O)cc3)oc2c1	3	1	7	0	25	-4	.
O=c1cc(-c2ccc(O)cc2)oc2cc(O)cc(O)c12	1	2	12	.	-1	.	.
O=C(CSc1ccccc1C(=O)O)c1ccc([N+](=O)[O-])cc1	0	1	5	-1	46*	1	56*
N[C@@H](Cc1cc(I)c(O)c(I)c1)C(=O)O	15	-3	17	0	54*	-3	9
